# Screening results: PubChem, The Scripps Research Institute Molecular Screening Center
# HTRA1 inhibitor: inhibitors of human serine peptidase HTRA1; Q92743; recombinant HTRA1, FP-rhodamine activity-based probe, fluorescence polarization; inhibition, % at 5.96 µM; 340,000 compounds, 0.5% hits; AID 504803; in the data active means inhibition above about 36%;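 further: 0% = enzyme with DMSO and 100% = wells lacking enzyme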
# TCR-CD3 inh: blocks the human TCR-CD3 interaction | TAMRA-labeled TCR probe fluorescence, biochemical | inhibition, % at 9.4 µM | 360,000 compounds, 0.37% hits | AID 651800; in the data active means inhibition above about 19%;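 further: recombinant mutant TCR 2C K166C tagged with TAMRA read by polarization; 0% = receptor in buffer alone and 100% = receptor with positive control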
# PRMT1 FP inh: inhibitors of human PRMT1 | recombinant PRMT1, activity-based probe fluorescence polarization | Q99873 | 370,000 compounds, 1.3% hits | inhibition, % at 2.79 µM;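 active means inhibition above about 21% made by adding two undisclosed values, limit read from the data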
# SIAE primary: blocks human sialic acid acetylesterase; Q9HAT2; SIAE FP-Rh probe binding, fluorescence polarization; inhibition, % at 9.66 µM; 370,000 compounds, 0.69% hits;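 active means inhibition above a cutoff: mean of compounds within the control limits plus 3 SD of those, cut at about 17% in these data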;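 further: 0% = plate median of compound wells and 100% = probe without SIAE protein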
# Target sequence (Q9HAT2 whole entry, looked up): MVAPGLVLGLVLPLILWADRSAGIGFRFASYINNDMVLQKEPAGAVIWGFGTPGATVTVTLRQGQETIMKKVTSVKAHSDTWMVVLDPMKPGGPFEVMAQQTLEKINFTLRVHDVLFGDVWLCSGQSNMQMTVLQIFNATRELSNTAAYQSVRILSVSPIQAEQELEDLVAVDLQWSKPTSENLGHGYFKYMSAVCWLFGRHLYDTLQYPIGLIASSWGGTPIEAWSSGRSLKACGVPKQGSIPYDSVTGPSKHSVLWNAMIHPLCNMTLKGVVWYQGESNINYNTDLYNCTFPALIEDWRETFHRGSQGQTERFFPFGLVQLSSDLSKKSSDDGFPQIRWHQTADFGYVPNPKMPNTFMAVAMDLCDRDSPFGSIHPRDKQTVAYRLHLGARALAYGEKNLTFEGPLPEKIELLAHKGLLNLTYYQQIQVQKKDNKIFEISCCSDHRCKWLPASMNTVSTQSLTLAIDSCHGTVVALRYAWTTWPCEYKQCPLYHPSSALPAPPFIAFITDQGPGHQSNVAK
# ABHD4 inh: ABHD4 (mouse) inhibition, primary FP screen. Q8VD66. purified mABHD4, FP-Rh probe fluorescence polarization. inhibition, % at 8.92 µM. 370,000 compounds, 0.54% hits;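 active means inhibition exceeding the mean over every tested compound plus 3 SD, cut at about 30% in these data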;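 further: 0% = plate median of compound wells and 100% = S159A mutant with DMSO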
#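 System: mouse ABHD4 enzyme, wild type / Medium: HEPES pH 7.0, NaCl, Pluronic buffer / Reagent: FP-Rh activity-based fluorescent probe / Control set: S159A mutant high control, sample median low control / Detection: fluorescence polarization with parallel and perpendicular emission, 525/598 nm / Schedule: 45 min + 60 min at 25 °C / Compound dosing: 8.92 µM, single dose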
# rCAG binder: r(CAG) repeat RNA binding. TO-PRO-1 dye displacement fluorescence. inhibition, % at 3 µM. 370,000 compounds, 1.3% hits. AID 651821;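 active means inhibition above the plate cutoff, the mean of all test compounds on that plate plus 3 SD, cut at about 35% in these data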;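 further: 0% = DMSO alone and 100% = 100 µM mitoxantrone as full dye displacement; higher means more dye released from RNA so lower well fluorescence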
# PRMT1 inh conf: PRMT1 (human) inhibition, FP confirmation; shares compounds with PRMT1 FP inh; recombinant His-PRMT1, activity-based probe fluorescence polarization; inhibition, % at 2.79 µM; 3,300 compounds, 42% hits;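 active means mean inhibition across replicates above the hit cutoff derived for the earlier primary screen, cut at about 22% in these data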
# * marks the source's active call; other numbers are inactive results; · = no result given. Hits are enriched below; roughly 3.5% of the tested compounds scored in any of these assays.
SMILES,HTRA1 inhibitor,TCR-CD3 inh,PRMT1 FP inh,SIAE primary,ABHD4 inh,rCAG binder,PRMT1 inh conf
Cc1c([N+](=O)[O-])c(C(=O)Sc2ccc(Br)cc2)nn1C,7,-8,50*,-1,2,-1,75*
Cc1cc(C(=O)COc2cccnc2[N+](=O)[O-])c(C)n1Cc1cccs1,-3,1,29*,6,28,5,-1
COC(=O)c1cc2c(c3c4cc(OC)ccc4n(S(=O)(=O)c4ccc(OC)cc4)c13)C(=O)N(Cc1ccc(N(C)C)cc1)C2,·,2,-1,0,1,12,·
Cc1ccc(S(=O)(=O)N2[C@@H](c3ccccc3F)C(C(=O)O)=CC[C@H]2c2cccc(Cl)c2)cc1,2,3,-1,0,8,13,·
CC(=O)CC[C@@H]1CC[C@]2(CCCN(S(=O)(=O)C3CCCCC3)C2)O1,·,·,5,0,2,6,·
C[n+]1c(-c2ccccc2)sc([S-])c1-c1ccccc1,·,-10,51*,-2,-4,2,20
CCN(CC)C(=O)CC[C@@H]1CC[C@]2(CCCN(Cc3ccccn3)C2)O1,·,·,-2,5,2,0,·
Cc1ccc(/C=C/C(=O)OCC(=O)N(C)c2c(N)n(Cc3ccccc3)c(=O)[nH]c2=O)o1,6,-10,44*,0,-5,9,-1
Cc1[nH]c2ccccc2c1CCNC(=O)c1ccc2c(c1[N+](=O)[O-])C(=O)c1ccccc1C2=O,21,-2,1,4,6,21,·
CCN(CC)c1ccc(N=C2C=CC(=O)C=C2NC(C)=O)cc1,·,6,54*,-25,-8,25,3
Cc1cc(N2CCOc3ccccc32)nc2ccccc12,·,·,8,2,-6,·,·
O=C(O)CN1C(=O)C2C3CC(C2C1=O)C1C(c2ccc(F)cc2)c2sc(=O)[nH]c2SC31 (stereo not drawn),4,4,37*,2,-4,19,22*
Clc1ccc(Cl)c(-c2nn3c(COc4ccccc4)nnc3s2)c1,0,-7,28*,-3,1,-1,0
CN1/C(=C\C(=O)c2cccnc2)Sc2ccccc21,3,0,31*,-3,-1,-1,1
O=C(NCCc1ccccc1)OCc1cn(Cc2cccc(C(F)(F)F)c2)nn1,·,·,2,3,-3,-2,·
CC(=O)Nc1cccc(N2C(=O)CC(N3CCC(C(=O)N4CCCCC4)CC3)C2=O)c1 (stereo not drawn),-3,-3,79*,-4,2,-2,1
CC1COCC(C)N1S(=O)(=O)c1ccc2c(c1)CCN2C(=O)C1CCC1 (stereo not drawn),·,·,-2,4,1,2,·
O=C1C(Cl)=C(Nc2ccccc2O)C(=O)N1CCc1ccccc1,-7,5,30*,-6,21,10,54*
Cc1ccc(-c2nn(-c3ccccc3)cc2/C=C/C(=O)Nc2nccs2)cc1,-11,-6,2,-12,3,2,·
COC(=O)c1ccccc1NC(=O)CSc1nnc(-c2ccncc2)o1,4,-6,34*,-4,8,22,45*
COc1ccc(-c2csc(=NCCO)n2-c2ccccc2)cc1,0,1,64*,1,-10,0,-2
Cc1ccccc1CN1CCCCC(NC(=O)c2ccc(N(C)C)cc2)C1=O (stereo not drawn),·,·,-2,2,5,0,·
CN(C)S(=O)(=O)c1ccc(C(=O)Nc2ccccc2C(=O)O)cc1,-4,6,2,-11,-1,24,·
O=c1c2ccccc2sn1-c1nccs1,·,-1,97*,-2,10,5,88*
Cc1ccc(Nc2c(-c3ccc(C)o3)nc3cnccn23)cc1,1,-9,58*,10,9,5,10
SMILES,HTRA1 inhibitor,TCR-CD3 inh,PRMT1 FP inh,SIAE primary,ABHD4 inh,rCAG binder,PRMT1 inh conf
COC(=O)C1=C[C@@H]([C@@H](C)[C@H](OC)c2ccccc2Br)[C@@H]2OCCC[C@H]12,·,·,2,5,-2,0,·
N#Cc1nccnc1S(=O)(=O)c1cccs1,·,-1,84*,-4,3,-2,82*
C/C(=N\Nc1ccc(Cl)c(C(=O)O)c1)c1cc2ccccc2o1,-2,-5,6,-6,13,22,·
CCS(=O)(=O)Nc1ccc2c(c1)C(=O)N(C)[C@@H]1CC[C@H](CC(=O)OC)O[C@H]1CO2,·,·,-1,-4,3,0,·
Oc1c(C(Nc2ccccn2)c2cccnc2)cc(Cl)c2cccnc12 (stereo not drawn),24,-2,-3,12,15,-1,·
OC(c1ccccc1)(c1ccccc1)C1CCN(CCCNc2ccccc2F)CC1,·,·,1,4,3,2,·
COc1ccc(-n2ccnc(SCC(=O)NCc3ccccc3Cl)c2=O)cc1,4,-5,88*,9,8,3,14
O=C(CSc1ncccn1)c1ccccc1Br,-1,-1,57*,2,-2,6,38*
O=C(C1CCN(C2CC(=O)N(c3ccc(F)cc3)C2=O)CC1)N1CCOCC1 (stereo not drawn),4,1,46*,-9,0,-3,3
Cc1cc(C)c(Nc2n[nH]c(=S)s2)cc1C,6,0,47*,9,8,7,23*
CC(=O)Nc1ccc(S(=O)(=O)N[C@@H](C)C(=O)N2CCN(c3ccccn3)CC2)cc1,4,2,38*,2,-7,0,23*
O=S(=O)(c1ccccc1Br)N(Cc1cn(Cc2ccccc2)nn1)C1CC1,·,·,-3,4,-1,0,·
CCN(Cc1ccccc1)S(=O)(=O)CCNC(=O)c1ccccc1,2,-5,33*,2,1,-4,1
CC(=O)c1cc(-c2cccc(Cl)c2O)c(=O)n2c1CCC2,·,·,0,2,-1,7,·
COC(=O)[C@]12C[C@H](CC(=O)NCc3cccc4ccccc34)C(=O)N(Cc3ccco3)C1=C[C@H](C1CCCC1)O[C@@H]2C,·,·,-2,-5,-12,4,·
CCOc1ccc(NC(=O)CCN2CCN(S(=O)(=O)c3ccc(F)cc3)CC2)cc1,4,0,4,4,-7,0,·
CCOC(=O)c1cnc(SCC(=O)OCC(=O)N(CC)C2CCS(=O)(=O)C2)nc1N (stereo not drawn),-1,0,-1,4,-3,-4,·
Cc1ccc(Cn2cc(CN(C3CC3)S(=O)(=O)c3ccccc3Br)nn2)cc1,·,·,-3,-3,-3,0,·
